In ChEMBL document CHEMBL1122269, “Synthesis and biological evaluation of neutral derivatives of 5-fluoro-2'-deoxyuridine 5'-phosphate” (1983):

Columns and labels:
P388 [1] = test: Percentage increase in life span of murine leukemia P388 resistant to 5-FU, at a dose 108 mg/kg; format: functional; details: Mus musculus
Method in brief: (§1)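 P-388 model in male BDF₁ mice, six per group, average weight 23 g: 1×10^6 cells ip on day 0, then compound in 0.9% saline ip daily ×5 from 24 h. Mice were observed up to 60 days. % ILS = (T/C − 1) × 100, using median survival of treated mice versus saline-treated controls.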

P388 [2] = test: Median survival time (MST) of murine leukemia P388 (1*10e 6 cells) resistant to 5-FU in mice, dose of 300 mg/kg(ip); format: functional, Mus musculus
Method in brief: (§2)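 Male BDF₁ mice, six per group, average weight 23 g, were inoculated ip with 1×10^6 P-388 cells on day 0. Compound in 0.9% saline was given ip daily for 5 days from 24 h post-implant. Mice were followed for 60 days or until death, and median survival time was recorded. Saline-treated controls numbered 20 mice.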

P388 [3] = test: Median survival time (MST) of murine leukemia P388 (1*10e 6 cells) sensitive to 5-FU in mice, dose of 300 mg/kg(ip); format: functional, Mus musculus; method in brief: as §2
P388 [4] = test: Median survival time (MST) of murine leukemia P388 (1*10e 6 cells) resistant to 5-FU in mice, dose of 108 mg/kg(ip); format: functional, Mus musculus; method in brief: as §2
P388 [5] = test: Average percentage weight change on day 6 in murine leukemia P388 sensitive to 5-FU at a dose 180 mg/kg; format: functional, Mus musculus
Method in brief: (§3)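 Male BDF₁ mice, six per group, average weight 23 g, were inoculated ip on day 0 with 1×10^6 P-388 leukemia cells, either 5-FU-sensitive or 5-FU-resistant. Compound in 0.9% saline was given ip once daily for 5 consecutive days, starting 24 h after tumor transplantation. Saline-treated animals served as controls.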

P388 [6] = test: Average percentage weight change on day 6 in murine leukemia P388 sensitive to 5-FU at dose 500 mg/kg; format: functional, Mus musculus; method in brief: as §3
P388 [7] = test: Average percentage weight change on day 6 in murine leukemia P388 resistant to 5-FU at dose 108 mg/kg; format: functional, Mus musculus; method in brief: as §3
P388 [8] = test: Percentage increase in life span of murine leukemia P388 sensitive to 5-FU at dose 300 mg/kg; format: functional; details: Mus musculus; method in brief: as §1
P388 [9] = test: Average percentage weight change on day 6 in murine leukemia P388 resistant to 5-FU at dose 180 mg/kg; format: functional, Mus musculus; method in brief: as §3
P388 [10] = test: Percentage increase in life span of murine leukemia P388 resistant to 5-FU, at a dose 180 mg/kg; format: functional; details: Mus musculus; method in brief: as §1
P388 [11] = test: Median survival time (MST) of murine leukemia P388 (1*10e 6 cells) sensitive to 5-FU in mice, dose of 500 mg/kg(ip); format: functional, Mus musculus; method in brief: as §2
P388 [12] = test: Percentage increase in life span of murine leukemia P388 sensitive to 5-FU at dose 500 mg/kg; format: functional; details: Mus musculus; method in brief: as §1
P388 [13] = test: Average percentage weight change on day 6 in murine leukemia P388 resistant to 5-FU at dose 300 mg/Kg; format: functional, Mus musculus; method in brief: as §3
P388 [14] = test: Percentage increase in life span of murine leukemia P388 sensitive to 5-FU at dose 180 mg/kg; format: functional; details: Mus musculus; method in brief: as §1
P388 [15] = test: Average percentage weight change on day 6 in murine leukemia P388 sensitive to 5-FU at dose 300 mg/kg; format: functional, Mus musculus; method in brief: as §3
P388 [16] = test: Percentage increase in life span of murine leukemia P388 sensitive to 5-FU at dose 108 mg/kg; format: functional; details: Mus musculus; method in brief: as §1
P388 [17] = test: Median survival time (MST) of murine leukemia P388 (1*10e 6 cells) resistant to 5-FU in mice, dose of 180 mg/kg(ip); format: functional, Mus musculus; method in brief: as §2
P388 [18] = test: Median survival time (MST) of murine leukemia P388 (1*10e 6 cells) sensitive to 5-FU in mice at dose of 180 mg/kg(ip); format: functional, Mus musculus; method in brief: as §2
P388 [19] = test: Median survival time (MST) of murine leukemia P388 (1*10e 6 cells) sensitive to 5-FU in mice at dose of 108 mg/kg(ip); format: functional, Mus musculus; method in brief: as §2
P388 [20] = test: Average percentage weight change on day 6 in murine leukemia P388 sensitive to 5-FU at a dose 108 mg/kg; format: functional, Mus musculus; method in brief: as §3

Structure (SMILES): O=c1[nH]c(=O)n([C@H]2C[C@H](O)[C@@H](COP3(=O)NCCCO3)O2)cc1F (stereo not given in full)
- ILS at 108 mg/kg (P388 [1]): 0%
- MST (P388 [2]): 9 days
- MST (P388 [3]): 14 days
- MST (P388 [4]): 10 days
- Weight change (P388 [5]): -13.9%
- Weight change (P388 [6]): -17.9%
- Weight change (P388 [7]): -3.4%
- ILS at 300 mg/kg (P388 [8]): 55%
- Weight change (P388 [9]): -3.7%
- ILS at 180 mg/kg (P388 [10]): 0%
- MST (P388 [11]): 17 days
- ILS at 500 mg/kg (P388 [12]): 89%
- Weight change (P388 [13]): -5%
- ILS at 180 mg/kg (P388 [14]): 44%
- Weight change (P388 [15]): -15.7%
- ILS at 108 mg/kg (P388 [16]): 33%
- MST (P388 [17]): 10 days
- MST (P388 [18]): 13 days
- MST (P388 [19]): 12 days
- Weight change (P388 [20]): -6.6%
